From ChEMBL document CHEMBL3808328, “Caged xanthones: Potent inhibitors of global predominant MRSA USA300” (Bioorg Med Chem Lett, 2016)
In brackets after ≈: the same amount, converted by molar mass. Activity calls are given as the source filed them. The rule behind the calls is not given here.

Key:
Staphylococcus aureus [1] = assay: Antibacterial activity against methicillin-susceptible Staphylococcus aureus ATCC 25923 assessed as zone of inhibition at 30 ug after 18 hrs by disk diffusion method; format: functional; settings: ATCC 25923, 18 h, read-out: DIZ
Summary of the method: (§1)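 Disks 6 mm in diameter; a 6 mm zone means no growth inhibition. The diameters of complete-inhibition zones are averaged over at least three independent experiments and reported with standard errors.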

Staphylococcus aureus [2] = assay: Antibacterial activity against methicillin-resistant Staphylococcus aureus USA300 SF8300 assessed as zone of inhibition at 30 ug after 18 hrs by disk diffusion method; format: functional; settings: USA300 SF8300, 18 h, read-out: DIZ
Summary of the method: (§2)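 Disk diffusion on 6 mm paper disks, with methicillin-susceptible S. aureus ATCC 25923 as the control strain alongside MRSA USA300 SF8300. The read-out is the diameter of the complete inhibition zone, averaged over at least three independent experiments and reported with standard errors. A 6 mm zone means no growth inhibition.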

HEK293 [3] = assay: Cytotoxicity against human HEK293 cells assessed as reduction in cell viability after 24 to 48 hrs by […] assay
A549 [4] = assay: Cytotoxicity against human A549 cells assessed as reduction in cell viability after 24 to 48 hrs by Presto Blue assay; format: cell-based
Staphylococcus aureus [5] = assay: Antibacterial activity against methicillin-resistant Staphylococcus aureus USA300 SF8300 assessed as growth inhibition after 18 to 20 hrs by microdilution assay; format: functional
Summary of the method: (§3)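 Broth microdilution to find MIC and MBC against MRSA USA300 SF8300. Each compound was serially 2-fold diluted starting from its stock concentration.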

Staphylococcus aureus [6] = assay: Bactericidal activity against methicillin-resistant Staphylococcus aureus USA300 SF8300 after 18 to 20 hrs; format: functional; summary of the method: as §3
Staphylococcus aureus [7] = assay: Antibacterial activity against methicillin-susceptible Staphylococcus aureus ATCC 29213 assessed as growth inhibition after 18 to 20 hrs by microdilution assay; format: functional
Summary of the method: (§4)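 Broth microdilution gives both MIC and MBC. Each compound is serially 2-fold diluted starting from its stock concentration.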

Staphylococcus aureus [8] = assay: Bactericidal activity against methicillin-susceptible Staphylococcus aureus ATCC 29213 after 18 to 20 hrs; format: functional; summary of the method: as §4
HEK293 [9] = assay: Cytotoxicity against human HEK293 cells assessed as change in cell morphology at 12.5 to 25 uM after 10 mins to 2 hrs by microscopic analysis; format: cell-based; settings: hek293, 25 µM
A549 [10] = assay: Cytotoxicity against human A549 cells assessed as change in cell morphology at 12.5 to 25 uM after 10 mins to 2 hrs by microscopic analysis; format: cell-based; settings: a549, 25 µM
Staphylococcus aureus [11] = assay: Effect on methicillin-susceptible Staphylococcus aureus RF122 growth at >= MIC after 2 hrs; format: organism-based
Staphylococcus aureus [12] = assay: Antibacterial activity against methicillin-susceptible Staphylococcus aureus RF122 infected in A549 cells assessed as inhibition of bacterial invasion after 2 hrs
Staphylococcus aureus [13] = assay: Antibacterial activity against methicillin-resistant Staphylococcus aureus USA300 SF8300 assessed as zone of inhibition at 10 ug after 18 hrs by disk diffusion method; format: functional; settings: USA300 SF8300, 18 h, read-out: DIZ; summary of the method: as §2
Staphylococcus aureus [14] = assay: Antibacterial activity against methicillin-susceptible Staphylococcus aureus ATCC 25923 assessed as zone of inhibition at 10 ug after 18 hrs by disk diffusion method; format: functional; settings: ATCC 25923, 18 h, read-out: DIZ; summary of the method: as §1
Staphylococcus aureus [15] = assay: Antibacterial activity against methicillin-susceptible Staphylococcus aureus RF122 infected in A549 cells assessed as inhibition of bacterial invasion at 1.5 uM after 1 hr; format: functional, organism-based
Summary of the method: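 Invasion assay in human epithelial A549 cells infected with S. aureus while the test compound was present. Concentrations were held below those that damage A549 cells. Both non-invading and invading bacteria were then cultured to rule out effects on bacterial growth.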

HEK293 [16] = assay: Cytotoxicity against human HEK293 cells assessed as cells detachment at 12.5 uM after 2 hrs by microscopic analysis; format: cell-based; settings: hek293, 2 h
A549 [17] = assay: Cytotoxicity against human A549 cells assessed as cells detachment at 12.5 uM after 2 hrs by microscopic analysis; format: cell-based; settings: a549, 2 h
HEK293 [18] = assay: Cytotoxicity against human HEK293 cells assessed as cells detachment at 50 uM after 10 mins by microscopic analysis; format: cell-based; settings: hek293, 10 min
A549 [19] = assay: Cytotoxicity against human A549 cells assessed as cells detachment at 50 uM after 10 mins by microscopic analysis; format: cell-based; settings: a549, 10 min
Staphylococcus aureus [20] = assay: Antibacterial activity against methicillin-susceptible Staphylococcus aureus ATCC 25923 assessed as zone of inhibition at 1 ug after 18 hrs by disk diffusion method; format: functional; settings: ATCC 25923, 18 h, read-out: DIZ; summary of the method: as §2
Staphylococcus aureus [21] = assay: Antibacterial activity against methicillin-resistant Staphylococcus aureus USA300 SF8300 assessed as zone of inhibition at 1 ug after 18 hrs by disk diffusion method; format: functional; settings: USA300 SF8300, 18 h, read-out: DIZ; summary of the method: as §2

Structure (SMILES)	zone of inhibition at 30 µg/disc (Staphylococcus aureus [1]) [mm]	zone of inhibition at 30 µg/disc (Staphylococcus aureus [2]) [mm]	IC50 (A549 [4]) [µM]	MIC (Staphylococcus aureus [5]) [µM]	MBC (Staphylococcus aureus [6]) [µM]	MIC (Staphylococcus aureus [7]) [µM]	MBC (Staphylococcus aureus [8]) [µM]	also measured
CC(C)=CCc1c2c(c(O)c3c1O[C@@]14C(=C[C@H]5CC1C(C)(C)O[C@]4(C/C=C(/C)C(=O)N[C@@H](CCC(=O)NC(c1ccccc1)(c1ccccc1)c1ccccc1)C(=O)O)C5=O)C3=O)C=CC(C)(C)O2	6.89	8.21						
CSCC[C@H](NC(=O)/C(C)=C\C[C@]12OC(C)(C)C3C[C@H](C=C4C(=O)c5c(O)c6c(c(CC=C(C)C)c5O[C@@]431)OC(C)(C)C=C6)C2=O)C(=O)O	7.09	9.53						
CC(C)=CCc1c2c(c(O)c3c1O[C@@]14C(=C[C@H]5CC1C(C)(C)O[C@]4(CC=C(C)C)C5=O)C3=O)C=CC(C)(C)O2	6	6	1.42					IC50 (HEK293 [3]): 0.81 µM
CC(C)=CCc1c2c(c(O)c3c1O[C@@]14C(=C[C@H]5CC1C(C)(C)O[C@]4(C/C=C(/C)C(=O)N[C@@H](CC(C)C)C(=O)O)C5=O)C3=O)C=CC(C)(C)O2	16.5	18.3	15.5	25 (≈ 16.8 µg/mL)	50 (≈ 33.7 µg/mL)	25 (≈ 16.8 µg/mL)	25 (≈ 16.8 µg/mL)	
CC(C)=CCc1c2c(c(O)c3c1O[C@@]14C(=C[C@H]5CC1C(C)(C)O[C@]4(C/C=C(/C)C(=O)N[C@@H](Cc1ccccc1)C(=O)O)C5=O)C3=O)C=CC(C)(C)O2	17.1	16.3	12.2	25 (≈ 17.7 µg/mL)	25 (≈ 17.7 µg/mL)	12.5 (≈ 8.85 µg/mL)	12.5 (≈ 8.85 µg/mL)	
CC(C)=CCc1c2c(c(O)c3c1O[C@@]14C(=C[C@H]5CC1C(C)(C)O[C@]4(C/C=C(/C)C(=O)N[C@@H](CO)C(=O)O)C5=O)C3=O)C=CC(C)(C)O2	6.09	6.28						
CC(C)=CCC/C(C)=C/Cc1c(O)c(CC=C(C)C)c2c(c1O)C(=O)C1=C[C@H]3CC4C(C)(C)O[C@](CC=C(C)C)(C3=O)[C@]14O2	6	6						
CC(C)=CCc1c2c(c(O)c3c1O[C@@]14C(=C[C@H]5CC1C(C)(C)O[C@]4(C/C=C(/C)C(=O)N[C@H](C(=O)O)C(C)C)C5=O)C3=O)C=CC(C)(C)O2	20	22.2	29.8	25 (≈ 16.5 µg/mL)	25 (≈ 16.5 µg/mL)	12.5 (≈ 8.25 µg/mL)	12.5 (≈ 8.25 µg/mL)	Activity (HEK293 [9]): Non-toxic; Activity (A549 [10]): Non-toxic; Activity (Staphylococcus aureus [11]): Non-toxic; IC50 (HEK293 [3]): 21.8 µM; inhibition (Staphylococcus aureus [12]): Dose-dependent effect
CC(C)=CCc1c2c(c(O)c3c1O[C@@]14C(=C[C@H]5CC1C(C)(C)O[C@]4(C/C=C(\C)CO)C5=O)C3=O)C=CC(C)(C)O2	7.75	8.57	2.69					IC50 (HEK293 [3]): 0.98 µM
CC1(C)S[C@@H]2[C@H](NC(=O)[C@H](N)c3ccccc3)C(=O)N2[C@H]1C(=O)O [AMPICILLIN]				> 100	> 100	1.56 (≈ 0.545 µg/mL)	1.56 (≈ 0.545 µg/mL)	zone of inhibition at 10 µg/disc (Staphylococcus aureus [13]): 6 mm; zone of inhibition at 10 µg/disc (Staphylococcus aureus [14]): 17 mm
CC(C)=CCC[C@]1(C)C=Cc2c(O)c3c(c(CC=C(C)C)c2O1)O[C@]12C(=C[C@@H]4C[C@H]1C(C)(C)O[C@@]2(C/C=C(/C)C(=O)O)C4=O)C3=O [GAMBOGIC ACID]	16.6	17.3	3.4	25 (≈ 15.7 µg/mL)	50 (≈ 31.4 µg/mL)	12.5 (≈ 7.86 µg/mL)	25 (≈ 15.7 µg/mL)	IC50 (HEK293 [3]): 1.72 µM
CC(C)=CCc1c2c(c(O)c3c1O[C@@]14C(=C[C@H]5CC1C(C)(C)O[C@]4(C/C=C(/C)C(=O)N[C@@H](CCC(=O)O)C(=O)O)C5=O)C3=O)C=CC(C)(C)O2	6	6						
CC[C@H](C)[C@H](NC(=O)/C(C)=C\C[C@]12OC(C)(C)C3C[C@H](C=C4C(=O)c5c(O)c6c(c(CC=C(C)C)c5O[C@@]431)OC(C)(C)C=C6)C2=O)C(=O)O	15.9	19.4	24.5	25 (≈ 16.8 µg/mL)	50 (≈ 33.7 µg/mL)	25 (≈ 16.8 µg/mL)	25 (≈ 16.8 µg/mL)	
CC(C)=CCc1c2c(c(O)c3c1O[C@@]14C(=C[C@H]5CC1C(C)(C)O[C@]4(C/C=C(/C)C(=O)N[C@@H](CCC(=O)OCc1ccccc1)C(=O)O)C5=O)C3=O)C=CC(C)(C)O2	6.53							
CC(C)=CCc1c(O)cc(O)c2c1OC13C(=CC4CC1C(C)(C)O[C@]3(CC=C(C)C)C4=O)C2=O	7.86	7.97		> 400	> 400	200 (≈ 92.9 µg/mL)	200 (≈ 92.9 µg/mL)	
COC(=O)/C(C)=C\C[C@]12OC(C)(C)C3C[C@H](C=C4C(=O)c5c(O)c6c(c(CC=C(C)C)c5O[C@@]431)OC(C)(C)C=C6)C2=O	6	6						
CC(C)=CCc1c2c(c(O)c3c1O[C@@]14C(=C[C@H]5CC1C(C)(C)O[C@]4(C/C=C(/C)C(=O)N[C@@H](CCC(N)=O)C(=O)O)C5=O)C3=O)C=CC(C)(C)O2	7.5	9.09						
CC(C)=CCc1c(O)cc(O)c2c1OC13C(=CC4(C/C=C/C(C)C)CC1C(C)(C)O[C@]3(CC=C(C)C)C4=O)C2=O	6	6						
CC(C)=CCc1c2c(c(O)c3c1O[C@@]14C(=C[C@H]5CC1C(C)(C)O[C@]4(C/C=C(/C)C(=O)N1CCC[C@H]1C(=O)O)C5=O)C3=O)C=CC(C)(C)O2	13.1	15.9	21.1	100 (≈ 65.8 µg/mL)	> 100	50 (≈ 32.9 µg/mL)	100 (≈ 65.8 µg/mL)	
CC(C)=CCc1c2c(c(O)c3c1O[C@@]14C(=C[C@H]5CC1C(C)(C)O[C@]4(C/C=C(/C)C(=O)O)C5=O)C3=O)C=CC(C)(C)O2	19.2	19.5	3.5	12.5 (≈ 7.01 µg/mL)	25 (≈ 14 µg/mL)	12.5 (≈ 7.01 µg/mL)	12.5 (≈ 7.01 µg/mL)	IC50 (HEK293 [3]): 2.33 µM; inhibition (Staphylococcus aureus [15]): inactive; Activity (HEK293 [16]): Toxic; Activity (A549 [17]): Toxic; Activity (HEK293 [18]): Toxic; Activity (A549 [19]): Toxic
Cc1onc(-c2ccccc2)c1C(=O)N[C@@H]1C(=O)N2[C@@H]1SC(C)(C)[C@@H]2C(=O)O [OXACILLIN]				> 19.9	> 19.9	0.62 (≈ 0.249 µg/mL)	1.25 (≈ 0.502 µg/mL)	zone of inhibition at 1 µg/disc (Staphylococcus aureus [20]): 28.9 mm; zone of inhibition at 1 µg/disc (Staphylococcus aureus [21]): 6 mm
CC(C)=CCc1c2c(c(O)c3c1O[C@@]14C(C[C@H]5CC1C(C)(C)O[C@]4(C/C=C(\C)C=O)C5=O)C3=O)C=CC(C)(C)O2 (stereo partly specified)	6	6						
